Reference: ChEMBL document CHEMBL2086314, “Synthesis and anticonvulsant activity of new N-Mannich bases derived from 3-(2-fluorophenyl)- and 3-(2-bromophenyl)-pyrrolidine-2,5-diones. Part II” (Bioorg Med Chem, 2012)
Calls of active or inactive are those of the source. The calls are words filed in the database; no cut-off is given here.

How the values were obtained:
Rattus norvegicus [1] = test: Anticonvulsant activity in Sprague-Dawley rat assessed as protection from maximum electric shock-induced seizures at 30 mg/kg, po measured after 2 hrs; type: functional
Outline: (§1)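 Male Sprague–Dawley rats, four per group, given 30 mg/kg orally as a suspension in 0.5% methylcellulose/water. MES stimulus 150 mA, 60 Hz, 0.2 s via corneal electrodes. Tested at 0.25, 0.5, 1, 2 and 4 h; value is rats protected out of four.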

Rattus norvegicus [2] = test: Anticonvulsant activity in Sprague-Dawley rat assessed as protection from maximum electric shock-induced seizures at 30 mg/kg, po measured after 0.5 hrs; type: functional; outline: as §1
Mus musculus [3] = test: Anticonvulsant activity in ip dosed maximal electric shock-induced CF-1 albino mouse assessed as time of peak effect; type: functional
Outline: (§2)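 ED50 and TD50 determined in male CF-1 mice after ip dosing (0.5% methylcellulose suspension) at the previously estimated time of peak effect. MES 50 mA, 60 Hz, 0.2 s. Groups of eight, with doses varied until at least three points fell between 10–90% protection or motor impairment. Regression gives ED50/TD50 with 95% confidence intervals; PI = TD50/ED50.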

Rattus norvegicus [4] = test: Anticonvulsant activity in Sprague-Dawley rat assessed as protection from maximum electric shock-induced seizures at 30 mg/kg, po measured after 1 hr; type: functional; outline: as §1
Mus musculus [5] = species on record: Mus musculus; test: Protective index, ratio of TD50 for CF-1 albino mouse to ED50 for CF-1 albino mouse assessed as protection from maximum electric shock-induced seizures; type: functional; outline: as §2
Rattus norvegicus [6] = test: Anticonvulsant activity in Sprague-Dawley rat assessed as protection from maximum electric shock-induced seizures at 30 mg/kg, po measured after 4 hrs; type: functional; outline: as §1
Mus musculus [7] = test: Neurotoxicity in CF-1 albino mouse assessed as motor impairment, ip measured after 4 hrs by rotarod test; type: toxicity, organism-based; details: in vivo
Mus musculus [8] = test: Anticonvulsant activity in ip dosed CF-1 albino mouse assessed as protection from maximal electric shock-induced seizures; type: functional; outline: as §2
Mus musculus [9] = test: Anticonvulsant activity in CF-1 albino mouse assessed as protection from maximal electric shock-induced seizures at 300 mg/kg, ip measured after 0.5 hrs; type: functional, organism-based; parameters: dose 300 mg/kg
Outline: (§3)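 Male CF-1 mice dosed ip at 30, 100 or 300 mg/kg, suspension in 0.5% methylcellulose/water. MES: corneal electrodes primed with electrolyte containing anaesthetic, 50 mA, 60 Hz, 0.2 s. Examined 0.5 and 4 h after dosing. Value is the minimum dose protecting half or more of the animals.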

Mus musculus [10] = test: Neurotoxicity in CF-1 albino mouse assessed as motor impairment at 300 mg/kg, ip measured after 0.5 hrs by rotarod test; type: toxicity, organism-based; parameters: dose 300 mg/kg, route intraperitoneal; details: in vivo
Outline: (§4)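 Rotarod neurotoxicity in male CF-1 mice given ip doses of 30, 100 or 300 mg/kg (0.5% methylcellulose suspension), examined 0.5 and 4 h after dosing. Impairment means failing to hold balance on the rod for 1 min. Value is the minimum dose causing toxicity in half or more of the animals; response comments are recorded.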

Rattus norvegicus [11] = test: Neurotoxicity in Sprague-Dawley rat assessed as motor impairment at 30 mg/kg, po by rotarod test; type: toxicity, organism-based; parameters: dose 30 mg/kg, route oral; details: in vivo
Outline: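 Male Sprague–Dawley rats, four animals, oral 30 mg/kg in 0.5% methylcellulose/water. Motor impairment on the rotarod (failure to keep balance for 1 min) assessed alongside MES at five times from 0.25 to 4 h.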

Rattus norvegicus [12] = test: Anticonvulsant activity in Sprague-Dawley rat assessed as protection from maximum electric shock-induced seizures at 30 mg/kg, po measured after 0.25 hrs; type: functional; outline: as §1
[13] = Neurotoxicity in ip dosed CF-1 albino mouse assessed as motor impairment by rotarod test; type: toxicity, organism-based; details: in vivo
Mus musculus [14] = test: Anticonvulsant activity in ip dosed CF-1 albino mouse assessed as protection from maximal electric shock-induced seizures measured after 4 hrs; type: functional; details: read-out: MED; outline: as §3
[15] = Neurotoxicity in po dosed Sprague-Dawley rat assessed as motor impairment measured at time of peak effect by rotarod test; type: toxicity, organism-based; details: in vivo
Outline: (§5)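 Male Sprague–Dawley rats dosed orally (0.5% methylcellulose suspension). MES 150 mA, 60 Hz, 0.2 s; rotarod impairment is failure to keep balance for 1 min. Groups of eight, at the previously estimated time of peak effect, with doses varied until at least three points fell in the 10–90% range. ED50/TD50 with 95% confidence intervals from regression; PI = TD50/ED50.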

Mus musculus [16] = test: Anticonvulsant activity in CF-1 albino mouse assessed as protection against 6 Hz psychomotor seizure at 100 mg/kg, ip measured after 0.25 hrs; type: functional; details: route intraperitoneal
Outline: (§6)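 6-Hz psychomotor seizure in male CF-1 mice, compound suspended in 0.5% methylcellulose/water, given ip (100 or 75 mg/kg). Corneal stimulation with 0.2 ms monopolar rectangular pulses at 6 Hz for 3 s, 32 mA, constant-current device. Protected if normal exploratory behaviour resumes within 10 s. Tested 0.25–4 h after dosing; value is mice protected out of four.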

Mus musculus [17] = test: Neurotoxicity in CF-1 albino mouse assessed as motor impairment at 300 mg/kg, ip measured after 4 hrs by rotarod test; type: toxicity, organism-based; parameters: dose 300 mg/kg, route intraperitoneal; details: in vivo; outline: as §4
Mus musculus [18] = test: Neurotoxicity in CF-1 albino mouse assessed as myoclonic jerks at 300 mg/kg, ip measured after 0.5 hrs by rotarod test; type: toxicity, organism-based; parameters: dose 300 mg/kg, route intraperitoneal; details: in vivo
Mus musculus [19] = test: Anticonvulsant activity in CF-1 albino mouse assessed as protection against 6 Hz psychomotor seizure at 100 mg/kg, ip measured after 1 hr; type: functional; details: route intraperitoneal; outline: as §6
Mus musculus [20] = test: Anticonvulsant activity in CF-1 albino mouse assessed as protection against 6 Hz psychomotor seizure at 100 mg/kg, ip measured after 0.5 hrs; type: functional; details: route intraperitoneal; outline: as §6
Rattus norvegicus [21] = test: Anticonvulsant activity in po dosed Sprague-Dawley rat assessed as protection from maximum electric shock-induced seizures; type: functional; outline: as §5
Mus musculus [22] = test: Anticonvulsant activity in CF-1 albino mouse assessed as protection against subcutaneous pentylenetetrazol-induced seizures at 300 mg/kg, ip measured after 4 hrs; type: functional, organism-based; parameters: dose 300 mg/kg
Outline: (§7)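 scPTZ test in male CF-1 mice. Compound suspended in 0.5% methylcellulose/water, ip at 30, 100 or 300 mg/kg. Pentylenetetrazole 85 mg/kg (CD97, clonic seizures lasting at least 5 s) given subcutaneously at the test time, read at 0.5 and 4 h. Value is the minimum dose protecting half or more of the animals.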

Mus musculus [23] = test: Anticonvulsant activity in ip dosed CF-1 albino mouse assessed as protection against subcutaneous pentylenetetrazol-induced seizures measured after 0.5 hrs; type: functional; details: read-out: MED; outline: as §7
Mus musculus [24] = test: Anticonvulsant activity in CF-1 albino mouse assessed as protection against 6 Hz psychomotor seizure at 100 mg/kg, ip measured after 2 hrs; type: functional; details: route intraperitoneal; outline: as §6
Mus musculus [25] = test: Anticonvulsant activity in CF-1 albino mouse assessed as protection against 6 Hz psychomotor seizure at 100 mg/kg, ip measured after 4 hrs; type: functional; details: route intraperitoneal; outline: as §6
Rattus norvegicus [26] = test: Anticonvulsant activity in po dosed maximum electric shock-induced Sprague-Dawley rat assessed as time of peak effect; type: functional; outline: as §5
Mus musculus [27] = test: Neurotoxicity in CF-1 albino mouse assessed as myoclonic jerks at 100 mg/kg, ip measured after 0.5 hrs by rotarod test; type: toxicity, organism-based; parameters: dose 100 mg/kg, route intraperitoneal; details: in vivo
Mus musculus [28] = test: Neurotoxicity in ip dosed CF-1 albino mouse assessed as motor impairment measured after 0.5 hrs by rotarod test; type: toxicity, organism-based; details: in vivo; outline: as §4
Mus musculus [29] = test: Anticonvulsant activity in ip dosed CF-1 albino mouse assessed as protection against subcutaneous pentylenetetrazol-induced seizures measured after 4 hrs; type: functional; details: read-out: MED; outline: as §7
Mus musculus [30] = test: Anticonvulsant activity in ip dosed CF-1 albino mouse assessed as protection from maximal electric shock-induced seizures measured after 0.5 hrs; type: functional; details: read-out: MED; outline: as §3
Mus musculus [31] = test: Neurotoxicity in CF-1 albino mouse assessed as myoclonic jerks at 300 mg/kg, ip measured after 4 hrs by rotarod test; type: toxicity, organism-based; parameters: dose 300 mg/kg, route intraperitoneal; details: in vivo
Rattus norvegicus [32] = species on record: Rattus norvegicus; test: Protective index, ratio of TD50 for Sprague-Dawley rat to ED50 for Sprague-Dawley rat assessed as protection from maximum electric shock-induced seizures; type: functional; outline: as §5
Mus musculus [33] = test: Anticonvulsant activity in CF-1 albino mouse assessed as protection against subcutaneous pentylenetetrazol-induced seizures at 300 mg/kg, ip measured after 0.5 hrs; type: functional, organism-based; parameters: dose 300 mg/kg; outline: as §7

Structure (SMILES) | Activity (Rattus norvegicus [1]) | Activity (Rattus norvegicus [2]) | Time (Mus musculus [3]) | Activity (Rattus norvegicus [4]) | Ratio TD50/ED50 (Mus musculus [5]) | Activity (Rattus norvegicus [6]) | MTC (Mus musculus [7]) | Activity (Mus musculus [10]) | Activity (Rattus norvegicus [11]) | Activity (Rattus norvegicus [12]) | minimal effective dose (Mus musculus [14]) | TD50 [15] | Activity (Mus musculus [17]) | Activity (Mus musculus [22]) | minimal effective dose (Mus musculus [23]) | Time (Rattus norvegicus [26]) | MTC (Mus musculus [28]) | minimal effective dose (Mus musculus [30]) | other results
O=C1CC(c2ccccc2F)C(=O)N1CN1CCN(c2ccc(F)cc2)CC1 (racemic) | 25% | 0% | 4 h | 0% | 1.65 | 50% | 300 mg/kg | Non-toxic | Non-toxic | 0% | 30 mg/kg | – | – | – | – | – | – | – | ED50 (Mus musculus [8]): 101 mg/kg; Activity (Mus musculus [9]): inactive; TD50 [13]: 166 mg/kg
Cl.Cl.O=C1CC(c2ccccc2F)C(=O)N1CN1CCN(CCO)CC1 (racemic) | 25% | 25% | – | 50% | – | 25% | – | Non-toxic | Non-toxic | 25% | 100 mg/kg | > 500 mg/kg | Non-toxic | inactive | 300 mg/kg | 0.5 h | – | – | Activity (Mus musculus [16]): 50%; Activity (Mus musculus [18]): Toxic; Activity (Mus musculus [19]): 0%; Activity (Mus musculus [20]): 25%; ED50 (Rattus norvegicus [21]): > 500 mg/kg; Activity (Mus musculus [24]): 0%; Activity (Mus musculus [25]): 0%
Cl.Cl.O=C1CC(c2ccccc2Br)C(=O)N1CN1CCN(CCO)CC1 (racemic) | 0% | 25% | – | 0% | – | 25% | – | – | Non-toxic | 25% | 100 mg/kg | – | Non-toxic | – | 100 mg/kg | – | 300 mg/kg | 100 mg/kg | Activity (Mus musculus [27]): Toxic; minimal effective dose (Mus musculus [29]): 300 mg/kg; Activity (Mus musculus [31]): Toxic
O=C1NC(=O)C(c2ccccc2)(c2ccccc2)N1 [PHENYTOIN] | 75% | 100% | 1 h | 75% | 7.74 | 75% | 100 mg/kg | – | Non-toxic | 25% | 30 mg/kg | > 100 mg/kg | – | inactive | – | 2 h | 100 mg/kg | 30 mg/kg | Ratio TD50/ED50 (Rattus norvegicus [32]): 3.6; Activity (Mus musculus [33]): inactive
